Reference: ChEMBL document CHEMBL1154869, “Melodinines A-G, monoterpenoid indole alkaloids from Melodinus henryi” (J Nat Prod, 2010)
pIC50: −log10 of the molar value.

Tests used:
Type in all cases: functional, cell-based
HL-60 = experiment: Cytotoxic activity against human HL60 cells after 48 hrs by MTT assay; conditions: HL-60, 48 h
How it was run: (§1)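 Cells kept in RPMI1640 or DMEM with 10% FBS, 5% CO2, 37 °C. Adherent lines seeded in 96-well plates and left 12 h to attach; suspension cells (HL-60) seeded at drug addition, 1 × 10^5 cells/mL. Compounds at 0.0625, 0.32, 1.6, 8 and 40 µM in triplicate for 48 h. Viability by MTT; IC50 from growth curves via Reed and Muench method; cisplatin positive control.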

SMMC-7721 = experiment: Cytotoxic activity against human SMMC7721 cells after 48 hrs by MTT assay; conditions: SMMC-7721, 48 h; how it was run: as §1
A549 = experiment: Cytotoxic activity against human A549 cells after 48 hrs by MTT assay; conditions: A549, 48 h; how it was run: as §1
SK-BR-3 = experiment: Cytotoxic activity against human SK-BR-3 cells after 48 hrs by MTT assay; conditions: SK-BR-3, 48 h; how it was run: as §1

Row | Compound | pIC50 (HL-60) | pIC50 (SMMC-7721) | pIC50 (A549) | pIC50 (SK-BR-3)
1 | CC[C@@]12C=Cn3c4c(c5ccccc53)CC[N+]([O-])(CCC1)[C@H]42 (some centres undefined) [MELODININE G] | < 4.40 | < 4.40 | < 4.40 | < 4.40
2 | CC[C@@H]1CN2CC[C@]34c5ccccc5-n5c3c(cc(C(N)=O)c5=O)[C@H]1C[C@H]24 [LEUCONICINE A] | < 4.40 | < 4.40 | < 4.40 | < 4.40
3 | COC(=O)C1=C2Nc3ccccc3[C@]23CCN2CC[C@H]1[C@@]1(O[C@H]1C)[C@@H]23 [MELODININE D] | < 4.40 | < 4.40 | < 4.40 | < 4.40
4 | CC[C@@H]1CN2CC[C@]34c5ccccc5-n5c3c(cc(C(=O)OC)c5=O)[C@H]1C[C@H]24 [LEUCONICINE B] | < 4.40 | < 4.40 | < 4.40 | < 4.40
5 | C/C=C(/C=O)[C@@H]1C[C@H]2c3[nH]c4ccccc4c3CCN2C=C1C(=O)OC [VALLESIACHOTAMINE] | 5.70 | 4.77 | 4.59 | 4.61
6 | CC[C@@]12C=Cn3c4c(c5ccccc53)CCN(CCC1)[C@H]42 | < 4.40 | < 4.40 | < 4.40 | < 4.40
7 | CC[C@@]12CCCN3C(=O)C=C4c5ccccc5N(C(=O)CC1)C432 (some centres undefined) [MELODININE E] | < 4.40 | < 4.40 | < 4.40 | < 4.40
8 | CCC1=CN2CC[C@]34c5ccccc5-n5c3c(cc(C(=O)OC)c5=O)[C@H]1C[C@H]24 [MELODININE B] | < 4.40 | < 4.40 | < 4.40 | < 4.40
9 | CC[C@]12CCCN3CCc4c(n(c5ccccc45)[C@H](OC)C1)[C@@H]32 | < 4.40 | < 4.40 | < 4.40 | < 4.40
10 | CC[C@]12CCC[N+]3([O-])CCc4c(n(c5ccccc45)[C@H](OC)C1)[C@H]23 (some centres undefined) [MELODININE F] | < 4.40 | < 4.40 | < 4.40 | < 4.40
11 | CC[C@@H]1CN2CC[C@]34c5ccccc5-n5c3c(cc(C(=O)O)c5=O)[C@H]1C[C@H]24 [MELODININE C] | < 4.40 | < 4.40 | < 4.40 | < 4.40
